Experimental data as given in ChEMBL document CHEMBL1128488, “4-Diazinyl- and 4-pyridinylimidazoles: potent angiotensin II antagonists. A study of their activity and computational characterization” (J Med Chem, 1995).

Tests used:
[1] = target: T1, Angiotensin II receptor (AT-1) type-1 (Rattus norvegicus, UniProt P29089+P25095); experiment: Inhibition of [3H]angiotensin II binding to rat adrenal cortex membrane containing angiotensin II receptor, type 1; format: tissue-based
T1 sequence (P29089 whole entry): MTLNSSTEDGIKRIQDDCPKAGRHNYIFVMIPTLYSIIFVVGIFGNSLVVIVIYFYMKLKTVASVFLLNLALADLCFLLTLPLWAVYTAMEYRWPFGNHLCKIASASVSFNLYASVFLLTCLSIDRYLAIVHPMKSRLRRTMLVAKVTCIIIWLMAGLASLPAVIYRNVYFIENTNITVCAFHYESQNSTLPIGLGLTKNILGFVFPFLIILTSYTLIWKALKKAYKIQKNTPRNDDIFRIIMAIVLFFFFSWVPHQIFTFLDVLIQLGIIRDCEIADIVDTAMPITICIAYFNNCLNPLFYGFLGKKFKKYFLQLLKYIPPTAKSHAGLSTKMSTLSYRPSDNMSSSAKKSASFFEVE
T1 sequence (P25095 whole entry): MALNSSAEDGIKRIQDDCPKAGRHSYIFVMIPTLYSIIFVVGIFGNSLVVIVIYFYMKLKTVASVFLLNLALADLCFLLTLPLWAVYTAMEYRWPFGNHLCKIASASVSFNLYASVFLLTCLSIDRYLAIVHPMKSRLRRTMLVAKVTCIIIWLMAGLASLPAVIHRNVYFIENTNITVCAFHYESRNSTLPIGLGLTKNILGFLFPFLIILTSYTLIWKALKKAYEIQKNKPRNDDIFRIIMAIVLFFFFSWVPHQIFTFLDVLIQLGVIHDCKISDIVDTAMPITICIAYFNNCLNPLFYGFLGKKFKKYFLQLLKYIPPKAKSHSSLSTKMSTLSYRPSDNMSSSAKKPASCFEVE

[2] = test system: Rattus norvegicus; experiment: In vivo concentration inhibiting angiotensin II (A II) induced pressor response in conscious normotensive rats 30 mins after oral administration of 2 uM/kg.; format: functional
Method in brief: (§1)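 Male Sprague-Dawley rats (280–340 g), premedicated ip with fentanyl/fluanisone and anesthetized with pentobarbital iv during preparation, then tested conscious. Vehicle or compound given orally by stomach tube at 2 μmol kg−1. A II bolus injections every 15 min for the first hour, then every 30 min, over 4 h.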

[3] = test system: Rattus norvegicus; experiment: In vivo concentration inhibiting angiotensin II (A II) induced pressor response in conscious normotensive rats 15 mins after oral administration of 2 uM/kg.; format: functional; method in brief: as §1

For `CCCCc1nc(-c2cnc[n+]([O-])c2)cn1Cc1ccc(-c2ccccc2-c2nn[nH]n2)cc1`, the Ki [1] was 25 nM.
`CCCCc1nc(-c2c(C(=O)OC)ccc[n+]2[O-])cn1Cc1ccc(-c2ccccc2-c2nn[nH]n2)cc1` showed a Ki [1] of 29 nM.
`CCCCc1nc(-c2c(OC)ccc(C)[n+]2[O-])cn1Cc1ccc(-c2ccccc2-c2nn[nH]n2)cc1` showed a Ki [1] of 38 nM and an Inhibition [2] of -22%.
Compound `CCCCc1nc(-c2ncccn2)cn1Cc1ccc(-c2ccccc2-c2nn[nH]n2)cc1` has a Ki [1] of 59 nM.
`CCCCc1nc(-c2c(C)ncc(C)[n+]2[O-])cn1Cc1ccc(-c2ccccc2-c2nn[nH]n2)cc1` was tested, and the Ki [1] was 2.5 nM and the Inhibition [2] was -44%.
`CCCCc1nc(-c2cncc(C(=O)OC)c2)cn1Cc1ccc(-c2ccccc2-c2nn[nH]n2)cc1` was tested, and the Ki [1] was 30 nM.
`CCCCc1nc(-c2cc(C(=O)OC)c[n+]([O-])c2)cn1Cc1ccc(-c2ccccc2-c2nn[nH]n2)cc1` gave a Ki [1] of 41 nM.
`CCCCc1nc(-c2cnc(C(=O)OC)nc2C)cn1Cc1ccc(-c2ccccc2-c2nn[nH]n2)cc1` gave a Ki [1] of 70 nM.
`CCCCc1nc(-c2ccc(C)nn2)cn1Cc1ccc(-c2ccccc2-c2nn[nH]n2)cc1` was tested, and the Ki [1] was 12 nM and the Inhibition [3] was -30%.
For `CCCCc1nc(-c2nc(C)cnc2C)cn1Cc1ccc(-c2ccccc2-c2nn[nH]n2)cc1`, the Ki [1] was 77 nM and the Inhibition [2] was -18%.
For `CCCCc1nc(-c2cccc(C(=O)OC)n2)cn1Cc1ccc(-c2ccccc2-c2nn[nH]n2)cc1`, the Ki [1] was 19 nM and the Inhibition [2] was -23%.
`CCCCc1nc(-c2ncccc2OC)cn1Cc1ccc(-c2ccccc2-c2nn[nH]n2)cc1` gave a Ki [1] of 290 nM.
Work on `CCCCc1nc(-c2ccc(C(=O)OC)nn2)cn1Cc1ccc(-c2ccccc2-c2nn[nH]n2)cc1` yielded a Ki [1] of 8.8 nM and an Inhibition [2] of -9.3%.
`CCCCc1nc(-c2cccc(OC)n2)cn1Cc1ccc(-c2ccccc2-c2nn[nH]n2)cc1` gave a Ki [1] of 25 nM and an Inhibition [3] of -11%.
`CCCCc1nc(-c2cncnc2)cn1Cc1ccc(-c2ccccc2-c2nn[nH]n2)cc1` was tested, and the Ki [1] was 42 nM.
For `CCCCc1nc(-c2nccnc2C(=O)OC)cn1Cc1ccc(-c2ccccc2-c2nn[nH]n2)cc1`, the Ki [1] was 90 nM.
Compound `CCCCc1nc(-c2nc(C)c[n+]([O-])c2C)cn1Cc1ccc(-c2ccccc2-c2nn[nH]n2)cc1` has a Ki [1] of 4.4 nM and an Inhibition [2] of -21%.
`CCCCc1nc(-c2cccnc2C(=O)OC)cn1Cc1ccc(-c2ccccc2-c2nn[nH]n2)cc1` showed a Ki [1] of 45 nM.
Work on `CCCCc1nc(Cl)c(CO)n1Cc1ccc(-c2ccccc2-c2nnn[nH]2)cc1` [LOSARTAN] yielded an Inhibition [2] of -33%.
Compound `CCCCc1nc(-c2ncccc2C(=O)OC)cn1Cc1ccc(-c2ccccc2-c2nn[nH]n2)cc1` has a Ki [1] of 40 nM.
Work on `CCCCc1nc(-c2nc(C)ccc2C(=O)OC)cn1Cc1ccc(-c2ccccc2-c2nn[nH]n2)cc1` yielded a Ki [1] of 32 nM.
`CCCCc1nc(-c2cnccc2C(=O)OC)cn1Cc1ccc(-c2ccccc2-c2nn[nH]n2)cc1` was tested, and the Ki [1] was 67 nM.
`CCCCc1nc(-c2cncc[n+]2[O-])cn1Cc1ccc(-c2ccccc2-c2nn[nH]n2)cc1` showed a Ki [1] of 243 nM.
Work on `CCCCc1nc(-c2ccc(C(=O)OC)c[n+]2[O-])cn1Cc1ccc(-c2ccccc2-c2nn[nH]n2)cc1` yielded a Ki [1] of 27 nM.
Work on `CCCCc1nc(-c2c(C(=O)OC)c(C)cc(C)[n+]2[O-])cn1Cc1ccc(-c2ccccc2-c2nn[nH]n2)cc1` yielded a Ki [1] of 9.1 nM and an Inhibition [2] of -29%.
Compound `CCCCc1nc(-c2c(C(=O)OC)ccc(C)[n+]2[O-])cn1Cc1ccc(-c2ccccc2-c2nn[nH]n2)cc1` has a Ki [1] of 4.5 nM and an Inhibition [2] of -55%.
Work on `CCCCc1nc(-c2ccc(C)[n+]([O-])n2)cn1Cc1ccc(-c2ccccc2-c2nn[nH]n2)cc1` yielded a Ki [1] of 40 nM and an Inhibition [2] of -27%.
Compound `CCCCc1nc(-c2cnccn2)cn1Cc1ccc(-c2ccccc2-c2nn[nH]n2)cc1` has a Ki [1] of 40 nM.
In the case of `CCCCc1nc(-c2ccc(C(=O)OC)[n+]([O-])n2)cn1Cc1ccc(-c2ccccc2-c2nn[nH]n2)cc1`, the Ki [1] is reported as 54 nM.
In the case of `CCCCc1nc(-c2cc(C(=O)OC)cc(C)[n+]2[O-])cn1Cc1ccc(-c2ccccc2-c2nn[nH]n2)cc1`, the Ki [1] is reported as 180 nM.
`CCCCc1nc(-c2nc(C)cc(C)c2C(=O)OC)cn1Cc1ccc(-c2ccccc2-c2nn[nH]n2)cc1` was tested, and the Ki [1] was 53 nM.
`CCCCc1nc(-c2ccc(C(=O)OC)cn2)cn1Cc1ccc(-c2ccccc2-c2nn[nH]n2)cc1` gave a Ki [1] of 12 nM and an Inhibition [2] of -33%.
`CCCCc1nc(-c2nccc[n+]2[O-])cn1Cc1ccc(-c2ccccc2-c2nn[nH]n2)cc1` gave a Ki [1] of 61 nM.
In the case of `CCCCc1nc(-c2ccc(C)n[n+]2[O-])cn1Cc1ccc(-c2ccccc2-c2nn[nH]n2)cc1`, the Ki [1] is reported as 44 nM and the Inhibition [2] is reported as -35%.
`CCCCc1nc(-c2nc(C)ccc2OC)cn1Cc1ccc(-c2ccccc2-c2nn[nH]n2)cc1` was tested, and the Ki [1] was 250 nM.
